Assay results from the array DNA melting data of Ke et al. (doi:10.1101/2024.01.08.574731).

What was measured:
[1] = folding enthalpy; higher = less favourable; fluorescence melt of hairpins on a sequencing array, two-state fit; settings: sodium 0.088 M
Method in brief: (§1)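 Library hairpins on a sequenced MiSeq flow cell carried annealed Cy3 and quencher oligos, and their Cy3 fluorescence was imaged in 50 mM Na-HEPES pH 8.0 with 25 mM NaCl, in 2.5 °C steps up to 60 °C. Signals were normalised to Cy3 before quenching and to control constructs. Melting temperature and folding enthalpy were obtained from bootstrapped two-state fits, combined by inverse-variance weighting across four replicates, and the fitted temperatures were then raised by 9.35 °C to match UV melts.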

[2] = melting temperature; fluorescence melt of hairpins on a sequencing array, two-state fit, raised by 9.35 °C to match UV melts; settings: sodium 0.088 M
Method in brief: as §1

Row | Sequence | folding enthalpy [1] [kcal/mol] | Tm [2] [°C]
1 | GGTTAGGGAAACTTGACC (((.(.(....).).))) | -18.9 | 28
2 | GATCTTACCGAAGATC ((((((....)))))) | -33 | 42.9
3 | GCACGACGAAAGTCATGC (((.(((....))).))) | -36.5 | 52.6
4 | GATATGCGAAAGCACATC (((.(((....))).))) | -19.1 | 39.3
5 | GGATCTGCGAAAGCATCC (((..(((....)))))) | -14.9 | 35.2
6 | GCGTGAGTACGC ((((....)))) | -19.9 | 52.5
7 | GTTTCCGAAAGGATCAAC ((((((....)))..))) | -11.2 | 22.4
8 | GAGCAGGGAAACCTGTTC ((.((((....)))).)) | -24.1 | 46
9 | GGCCAGGCGAAAGCCGCC (((..(((....)))))) | -13.9 | 58.4
10 | GTGGGCGAAAGCCAACAC ((((((....)))..))) | -15 | 53.5
11 | GCTAGACGAAAGTCGAGC (((.(((....))).))) | -32.9 | 60.2
12 | GCGCACGAAAGTGTCGC ((((((....))).))) | -27.6 | 64.2
13 | ATTGTGAAAACAAT (((((....))))) | -14.9 | 39
14 | GCGCGGCGAAAGCCCGGC ((..(((....)))..)) | -12.8 | 59.7
15 | GATCTTAGTAAAGATC ((((((....)))))) | -30.3 | 43.1
16 | GGTTCTGCGAAAGCAACC (((..(((....)))))) | -12.3 | 31.1
17 | GATCTAACCCTAGATC ((((((....)))))) | -31.1 | 37.5
18 | GATCCCATGTGGGATC ((((((....)))))) | -38.2 | 61.2
19 | GACCCCGAAAGGGCGGTC ((((((....)))..))) | -17.2 | 45.9
20 | GATCCGTTAGCGGATC ((((((....)))))) | -39.9 | 60.8
21 | GGAAACGAAAGTTATCC ((((((....))).))) | -12.1 | 31.9
22 | GGTCAAGAAATTGACC ((((((....)))))) | -41.4 | 52.7
23 | GATCCCGAAAGGGTAATC ((((((....)))..))) | -10.8 | 31.2

Row | Sequence | folding enthalpy [1] [kcal/mol] | Tm [2] [°C]
24 | GATCTCCGCGAGATC ((((((...)))))) | -44.8 | 55.4
25 | GCGAGGGTTCGC ((((....)))) | -15.7 | 49.3
26 | GCCTTGCGAAAGCAGGC (((.(((....)))))) | -24 | 66.7
27 | GCTGTGGGAAACCACGGC ((.((((....)))).)) | -36.2 | 58.8
28 | GGAGGGGGAAACCCTTCC (((.(((....))).))) | -25.7 | 49.2
29 | GGCTCAGGAAACTGGGTC (.(.(((....))).).) | -25.9 | 38
30 | GTGAGTGCGAAAGCACAC (((..(((....)))))) | -12.5 | 48.6
31 | GCTCTGGGAAACCAAAGC (((.(((....))).))) | -23.7 | 35.5
32 | GCACACGAAAGTGTATGC ((((((....)))..))) | -15.1 | 45.8
33 | GGCTTCGAAAGAAGGGCC ((((((....)))..))) | -19.6 | 40.4
34 | GATCTGGGTTCAGATC ((((((....)))))) | -43.3 | 49.4
35 | GTGGAAGGAAACTTCCGC (.(((((....))))).) | -24.1 | 51.1
36 | CGTGTCGGAAACGAACG (((.(((....)))))) | -24.3 | 37.7
37 | GATCGGCAGACCGATC ((((((....)))))) | -38 | 57.5
38 | GATCGACATTTCGATC ((((((....)))))) | -38.6 | 50.8
39 | GCGGGAGGAAACTCCCAC (.(((((....))))).) | -13.7 | 48.7
40 | GTGTATGGAAACGTACAC (((((.(....).))))) | -33.9 | 47.2
41 | GTGCTTGGAAACGAGTAC ((.((.(....).)).)) | -19.3 | 35
42 | GTGCATGGAAACATGCAC (((((((....))))))) | -33.8 | 68.6
43 | GGAAGGTCGAAAGACTCC (((..(((....)))))) | -13.8 | 33.1
44 | GCGTTAAACGC ((((...)))) | -19 | 50.9
45 | GATCCGCCTACGGATC ((((((....)))))) | -37.9 | 59.6
46 | GTGCACGAAAGTGATCAC ((((((....)))..))) | -12.7 | 37.4
